aDG glyco up – increases alpha dystroglycan glycosylation; Pro5-aDG cells, alpha-DG glycosylation AlphaScreen (IIH6); 0% Pro5, 100% B10-LARGE cell signal; activation, % at 10 µM; 360,000 compounds, 0.22% hits; AID 624168;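 active = activation of at least 8% versus controls, or a plate z-score of at least 8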;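 note: Pro5 are CHO cells carrying HIG-tagged alpha-DG that lacks glycosylation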
Tb MetRS inh – blocks T. brucei methionyl-tRNA synthetase activity; 360,000 compounds, 0.4% hits; AID 624268; inhibition, % at 11.9 µM; purified T. brucei MetRS, ATP depletion, Kinase-Glo luminescence;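 active = inhibition above a per-plate cutoff of the control wells' mean inhibition plus 3 SD, cut at about 5.5% in these data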;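 note: 0% = DMSO wells median and 100% = median of wells with control inhibitor compound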
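assay system = parasite MetRS enzyme | timing = 15 min preincubation, 2 h reaction, all 25 °C | evaluation = percent inhibition relative to median high and low control wells | medium = HEPES buffer containing pyrophosphatase, BSA, spermine, DTT | compound = single dose, 11.9 µM final nominal, 0.9% final DMSO | detection = Kinase-Glo luminescence, ATP depletion format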
MC4R barr agon – agonists of human melanocortin 4 receptor (MC4R) beta-arrestin | U2OS MC4R beta-arrestin complementation, luminescence; percent of melanotan II response, DMSO zero | 360,000 compounds, 0.98% hits | activation, % at 8.9 µM | AID 540308;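 active = activation above a per-plate cutoff, the mean activation of sample wells on that plate plus 3 SD, cut at about 8% in these data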
Target sequence (P32245 whole entry, looked up): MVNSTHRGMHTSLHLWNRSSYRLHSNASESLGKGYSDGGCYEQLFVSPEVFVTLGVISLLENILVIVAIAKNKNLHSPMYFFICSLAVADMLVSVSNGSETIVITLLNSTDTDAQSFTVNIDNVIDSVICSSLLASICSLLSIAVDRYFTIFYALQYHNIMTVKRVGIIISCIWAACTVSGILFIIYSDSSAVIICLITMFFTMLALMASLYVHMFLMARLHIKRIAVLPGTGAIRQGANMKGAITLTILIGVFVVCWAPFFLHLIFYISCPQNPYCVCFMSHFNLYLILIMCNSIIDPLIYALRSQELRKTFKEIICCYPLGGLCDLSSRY
NTR1 ag – agonists of human neurotensin receptor NTR1. P30989. NTR1-U2OS beta-arrestin-GFP spot imaging, agonist mode. activation, % at 20 µM. 330,000 compounds, 0.17% hits. AID 493036;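 active = activation at or above 40% of the spot to cytoplasm intensity ratio, with at least 20 cells analyzed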;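 note: 0% = DMSO without peptide and 100% = 100 nM NTR1 peptide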
Target sequence (P30989 whole entry, looked up): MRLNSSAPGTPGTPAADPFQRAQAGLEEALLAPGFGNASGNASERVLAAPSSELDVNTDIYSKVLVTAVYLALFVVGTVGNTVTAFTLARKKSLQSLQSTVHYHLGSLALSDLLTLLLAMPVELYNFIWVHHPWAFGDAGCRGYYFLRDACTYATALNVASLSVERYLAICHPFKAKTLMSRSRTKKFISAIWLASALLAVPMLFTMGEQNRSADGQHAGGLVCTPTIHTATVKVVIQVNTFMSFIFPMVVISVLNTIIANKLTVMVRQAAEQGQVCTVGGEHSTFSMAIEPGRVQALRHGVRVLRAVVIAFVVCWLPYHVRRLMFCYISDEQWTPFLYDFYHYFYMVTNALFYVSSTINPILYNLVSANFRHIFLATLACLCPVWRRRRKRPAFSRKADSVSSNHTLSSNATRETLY
TAG inh – reduces triacylglycerol accumulation in H9c2 cells | Nile Red lipid (TAG) fluorescence; cells loaded with 200 µM oleic acid | inhibition, % at 12.5 µM | 230,000 compounds, 0.66% hits;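 active = pattern-corrected inhibition of lipid staining of at least 50% with the nuclear-stain viability signal not falling by more than 50%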;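 note: 0% = DMSO wells and 100% = triacsin C control wells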
MC4R antagonist – blocks human MC4R cAMP signaling. 360,000 compounds, 0.48% hits. MC4R-expressing cells, MTII-stimulated cAMP, LANCE TR-FRET. inhibition, % at 6.5 µM;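 active = inhibition above its plate's cutoff, the mean of tested wells on that plate plus 3 SD, cut at about 29% in these data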;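 note: 0% = Melanotan II alone and 100% = Melanotan II plus saturating MCL0020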
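Material: U2OS-MC4R stable cell line | Reagent: Melanotan II challenge after compound preincubation | Doses: One concentration, 6.5 µM nominal | Incubation: 30-min compound preincubation, 1-h Melanotan II challenge, 1-h detection, room temperature | Signal: TR-FRET cAMP assay | Replicates: One well per compound, no replicates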
U2OS cAMP counter – counter-screen for MC4R antagonists: nonselective cAMP signaling inhibitors; shares compounds with MC4R antagonist; parental U2OS, forskolin cAMP, LANCE TR-FRET; inhibition, % at 6.5 µM; 1,600 compounds, 26% hits;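 active = mean inhibition over triplicates above the low-control well mean plus 3 SD, set per campaign, cut at about 13% in these data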;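 note: signal is single emission at 671 nm which falls as cellular cAMP rises; 0% = forskolin-stimulated wells and 100% = buffer without forskolin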
MC4R antag conf – human MC4R cAMP antagonism confirmation; shares compounds with MC4R antagonist; MC4R-expressing cells, MTII-stimulated cAMP, TR-FRET; inhibition, % at 6.5 µM; 1,600 compounds, 27% hits; AID 602195; in the data active = inhibition above about 29%;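 note: 0% = agonist stimulated wells alone and 100% = agonist stimulated wells plus saturating reference antagonist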
Numbers without * were called inactive; x = no result given. In the library only some 2.4% were active in any assay of this set; here they are far more common.

SMILES	aDG glyco up	Tb MetRS inh	MC4R barr agon	NTR1 ag	TAG inh	MC4R antagonist	U2OS cAMP counter	MC4R antag conf
Cc1nn(-c2nc3ccccc3s2)c(N)c1-c1ccccc1	-0.2	-0.6	4.6	6.2	x	0.1	x	x
COc1ccc(CN2CCC[C@]3(N[C@H](c4ccccc4)[C@@H]4C(=O)N(Cc5ccccc5)C(=O)[C@@H]43)C2=O)cc1	0.2	0.2	1.2	x	-2.7	29.4*	-3.4	-2.6
CCC(C)NS(=O)(=O)c1ccc(S(=O)(=O)N(CCc2ccc(OC)c(OC)c2)Cc2cccs2)cc1 (centres undefined)	1.8	-0.3	-1.1	3.3	x	32.3*	-10.1	-18.3
C[C@@H]1C[C@@H]2OC(=O)[C@]3(C)[C@H]2[C@@H](OC3(C)O)[C@]2(C)C(=O)C=C[C@H]12 (some centres undefined)	0.1	-0.2	-0.5	0.8	0.3	3.3	x	x
CCOC(=O)C1(C)CCN1C(=O)c1ccc(OC)c(OC)c1 (centres undefined)	-0.2	-0.2	-0.6	x	-2.3	0.4	x	x
CCC1(C)Cc2ccccc2-c2[nH]c(=S)[nH]c(=O)c21 (centres undefined)	-0.1	-1.9	-0.8	3.2	11.2	29.3*	19.7*	46.5*
O=C(/C=C/c1cccs1)N1CCC2(CC1)Oc1ccc(Cl)cc1C(=O)C21CC(c2cccnc2)=NO1 (centres undefined)	-0.2	-0.1	-0.7	-1.6	-9.5	28.6*	-2.8	18.8
CCOC(=O)c1ccccc1NC(=O)COC(=O)c1ccc(OCC(=O)N2CCOCC2)c(OCC)c1	-0.2	0.2	9.1*	x	6.1	29.8*	0.0	3.7
CCCc1nnc(NC(=O)CC(C)c2ccccc2)s1 (centres undefined)	0.1	-1.1	1.7	0.8	2.7	29.7*	-15.1	-29.3
O=C(CNC(=O)c1ccc(Oc2ccccc2)cc1)OC1CCCCC1=O (centres undefined)	0.0	-0.5	-1.9	0.1	-0.3	33.6*	12.4	24.3
O=[N+]([O-])c1cc(S(=O)(=O)NCCN2CCOCC2)ccc1Cl	0.1	-0.9	0.1	0.3	x	28.9*	5.0	17.5
CCOc1cc(/C=N/NC(=O)c2cc(-c3cccc(OC)c3)nc3ccccc23)ccc1O	0.2	0.0	-1.5	1.2	13.3	18.0	x	x
COc1ccccc1NC(=O)c1ccc(NC(=O)Cc2n[nH]c(=O)c3ccccc23)cc1	-0.2	-0.3	1.7	1.5	42.6	30.3*	4.5	0.8
CC1(C(=O)Nc2ccc(Cl)cc2)Cc2c(-c3cccc(C(F)(F)F)c3)ccnc2O1 (centres undefined)	-0.4	-0.4	-2.3	x	-5.4	-9.0	x	x
COc1ccc(C(=O)NC(=S)Nc2ccc(Cl)c(C(=O)O)c2)cc1	0.0	-0.1	-0.3	-0.6	12.1	30.1*	-5.3	-17.8
CC(C)NC(=O)C1(C)CN(S(C)(=O)=O)CC(=O)N1C1CC1 (centres undefined)	-0.1	-0.4	x	x	x	x	x	x
COc1ccc(C2=Nc3ccccc3N(C(=O)c3cccnc3)C2C(=O)NC(C)(C)C)cc1 (centres undefined)	-0.2	-0.9	x	x	x	x	x	x
Cc1ccc(C(=O)NCC(=O)OC2CCCCC2=O)cc1C (centres undefined)	-0.1	-0.1	-1.6	4.0	-1.0	8.2	x	x
CCOC(=O)C(C)(C)N(Cc1cccc(C)c1)S(=O)(=O)c1ccc(Cl)c([N+](=O)[O-])c1	0.5	-0.1	0.8	17.2	x	53.5*	26.2*	63.3*
CC(C)n1nnnc1C1c2ccccc2C(=O)N1CCOc1ccccc1 (centres undefined)	-0.1	-1.3	x	x	x	x	x	x
COc1ccc(NC(=O)COC(=O)C2CC(=O)N(c3ccc(C)cc3)C2)cc1 (centres undefined)	-0.1	-0.4	1.5	-0.7	x	41.5*	-1.5	-3.3
CC(C)C(=O)N1CCC2(CC1)Oc1ccc(Cl)cc1C(=O)C21CC(c2ccccc2)=NO1 (centres undefined)	0.2	-0.3	-2.0	10.6	7.0	28.8*	2.2	13.6
OCCNc1nc(Nc2ccc(Br)cc2)nc2ccccc12	x	x	x	3.5	x	x	x	x
CCOc1ccc(NC(=O)CSc2ccccc2N)cc1	0.3	-0.3	2.8	-0.5	-10.0	31.8*	-5.0	-12.2
COC(=O)c1cccc(Nc2nc(-c3cccnc3)nc3ccccc23)c1	-0.3	0.4	-1.3	2.2	32.0	8.9	x	x
SMILES	aDG glyco up	Tb MetRS inh	MC4R barr agon	NTR1 ag	TAG inh	MC4R antagonist	U2OS cAMP counter	MC4R antag conf
C/C=C\C=C/C(=O)Nc1cccc(C2=NOC3(C2)C[C@@H](C(N)=O)N(C(=O)COc2ccc(Cl)cc2)C3)c1 (some centres undefined)	-0.4	-0.2	0.5	16.3	13.9	2.6	x	x
COc1ccc(OC)c2sc(N(CCN(C)C)C(=O)/C=C/c3cccs3)nc12	-0.5	-0.3	0.3	16.1	x	2.3	x	x
O=C(O)COc1ccc2nsnc2c1Cl	-0.3	-1.0	-2.1	-0.6	1.8	69.9*	45.6*	81.5*
CSCCC(NC(=O)c1ccc(Cl)cc1)C(=O)OCC(=O)Nc1cc(Cl)ccc1C#N (centres undefined)	-0.1	0.8	2.7	0.7	-3.4	31.9*	13.2*	28.8*
CCCCN(C)c1c(C)nc2ccc(C(=O)NCc3ccc4c(c3)OCO4)cn12	-0.1	0.2	1.1	x	7.1	11.3	x	x
O=C(CC(=O)c1ccccc1[N+](=O)[O-])c1ccccc1	x	x	x	1.0	x	x	x	x
CC(C)(C)c1cc(C(c2cccnc2)N2CCN(CCO)CC2)cc(C(C)(C)C)c1O (centres undefined)	-0.4	-1.0	-2.6	1.2	x	28.6*	9.6	19.4
O=C(NC1CCCCC1)c1[nH]c(C(F)(F)F)nc1-c1ccccc1	-0.3	-0.2	x	x	x	x	x	x
O=S1(=O)CC(N2CCCCC2)CN1Cc1cn(Cc2cccc(C(F)(F)F)c2)nn1 (centres undefined)	0.3	-0.1	x	x	x	x	x	x
COc1cc(NC(=O)c2cc(-c3ccccc3)on2)cc(OC)c1OC	1.7	-0.3	-1.8	0.0	x	-0.7	x	x
N#Cc1cc(-c2ccccc2)cnc1Sc1ccc(Cl)cc1	0.3	0.2	-0.5	3.4	x	3.0	x	x
CC/C(Cc1ccccc1)=N/NC(=O)CNC(=O)c1ccc(Cl)cc1Cl	0.0	0.0	-5.0	0.8	10.3	-1.7	x	x
COc1cc(C(=S)N2CCOCC2)ccc1OC(=O)c1ccc([N+](=O)[O-])cc1[N+](=O)[O-]	0.0	0.1	-1.4	3.9	x	37.3*	5.6	27.9
COc1ccc(CCN(Cc2cccs2)S(=O)(=O)c2ccc(S(=O)(=O)N3CCCCCC3)cc2)cc1OC	-0.1	0.4	-1.9	2.0	0.7	4.9	x	x
Cc1cccc(CNc2ncc(-c3cccc([N+](=O)[O-])c3)n2C)c1	0.4	0.6	-1.2	2.9	6.4	32.7*	2.3	-1.1

Compound activity from PubChem.
